Assay outcomes from PubChem.
Dynein transport: inhibitors of GR-EGFP nuclear translocation, primary screen, dynein cargo transport inhibitor project, imaging, high-content, 3617.4 mouse cells; test concentration mostly 20 µM; stimulated with dexamethasone, 1 µM; stronger effect = lower value; z-score, hits read low; hit rate 0.47% among 220,000;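 active means plate z-score of nuclear minus cytoplasmic receptor signal below a set negative limit, without overly bright fluorescence or cell loss, cut at about -3.5 in these data, passing the limit was not always enough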;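 further: z-score of nuclear minus cytoplasmic ring GR-EGFP intensity difference per well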
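Buffer or medium: tet-free, stripped-serum medium; reagent: dexamethasone at 1.0 µM final, 30 min; incubation: 48 h induction, 1 h compound, 30 min dex at 37 °C; measured by: formaldehyde fixation, Hoechst nuclear stain, 10x automated fluorescence imaging; read-out: nuclear-to-cytoplasmic GR-EGFP distribution per well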
Cl transport mod: KCC2 cotransporter modulators, thallium flux, primary screen, cell-based, HEK293 KCC2, FluoZin-2 fluorescence, MLSMR; Solute carrier family 12 member 5 (Homo sapiens), Q9H2X9; KCC2 cells, thallium flux FluoZin-2 fluorescence; B-score of Tl+ flux slope (higher = more flux/activation; lower = inhibition) at 10 µM; hit rate 2.2% among 190,000; AID 1456, 2008;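 active means thallium flux slope and its plate-corrected score both differing from the plate sample mean at a set confidence after two filtering rounds, in either direction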;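 further: slope of fluorescence scaled to starting intensity during 10 to 20 s after thallium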
Target sequence (Q9H2X9 whole entry, looked up): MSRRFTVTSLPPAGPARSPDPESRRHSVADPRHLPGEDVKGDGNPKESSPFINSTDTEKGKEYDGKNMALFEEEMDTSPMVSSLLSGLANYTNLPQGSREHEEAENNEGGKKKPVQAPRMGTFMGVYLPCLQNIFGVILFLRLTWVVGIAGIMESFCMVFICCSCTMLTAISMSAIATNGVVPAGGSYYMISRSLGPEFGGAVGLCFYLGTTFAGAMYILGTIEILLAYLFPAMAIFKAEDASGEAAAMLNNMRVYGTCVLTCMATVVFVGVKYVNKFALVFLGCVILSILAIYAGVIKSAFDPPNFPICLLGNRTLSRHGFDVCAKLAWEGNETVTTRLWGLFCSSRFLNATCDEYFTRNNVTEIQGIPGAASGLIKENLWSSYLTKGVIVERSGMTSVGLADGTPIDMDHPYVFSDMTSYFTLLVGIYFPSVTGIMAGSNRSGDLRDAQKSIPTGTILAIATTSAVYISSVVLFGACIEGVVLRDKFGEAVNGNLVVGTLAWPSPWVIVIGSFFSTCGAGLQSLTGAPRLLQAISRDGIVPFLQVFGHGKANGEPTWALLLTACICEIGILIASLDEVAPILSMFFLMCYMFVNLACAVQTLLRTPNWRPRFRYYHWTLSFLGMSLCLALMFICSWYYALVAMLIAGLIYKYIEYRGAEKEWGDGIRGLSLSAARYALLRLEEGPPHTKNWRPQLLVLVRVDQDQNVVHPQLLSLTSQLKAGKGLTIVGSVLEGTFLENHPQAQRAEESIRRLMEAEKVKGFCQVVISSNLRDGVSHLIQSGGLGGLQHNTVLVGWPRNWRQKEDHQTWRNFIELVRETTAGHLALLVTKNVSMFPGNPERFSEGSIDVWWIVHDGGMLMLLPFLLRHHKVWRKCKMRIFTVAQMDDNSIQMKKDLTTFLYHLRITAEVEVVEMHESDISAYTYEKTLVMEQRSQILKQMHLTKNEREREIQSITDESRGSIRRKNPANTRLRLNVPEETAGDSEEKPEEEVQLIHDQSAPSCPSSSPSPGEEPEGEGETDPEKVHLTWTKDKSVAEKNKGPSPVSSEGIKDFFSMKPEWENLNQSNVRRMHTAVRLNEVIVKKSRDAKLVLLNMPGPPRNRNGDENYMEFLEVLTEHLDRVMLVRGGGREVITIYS
Autophagy mod: autophagy modulators in MEF cells, primary screen, imaging, high-content, MEF GFP-LC3 | MEF GFP-LC3 puncta imaging; test concentration mostly 10 µM | calls only at 10 µM (by protocol) | hit rate 0.98% among 190,000;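 active means percentage of spot-positive cells more than 3 SD above its plate mean, without a fluorescence outlier flag or 80% toxicity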;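 further: spot-positive cell cutoff set from DMSO-treated cells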
ROMK mod: ROMK potassium channel modulators, primary screen, cell-based, thallium flux, MLSMR library | B-score at 10 µM | hit rate 2% among 130,000 | ATP-sensitive inward rectifier potassium channel 1 (Homo sapiens), P48048 | AID 1918, 2009 | Tet-inducible ROMK, thallium flux fluorescence; actives lie on both sides;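 active means signal ratio slope over the read window, or its plate-corrected B-score, at least 3 SD from the plate mean, either direction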;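 further: B-score of the F/F0 ratio slope over 7 to 12 s after thallium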
DTT redox prof: compounds producing H2O2 with reducing agent – biochemical, NIH compound library profiling, artefact control for MLSCN library redox annotation, primary screen. DTT-dependent redox cycling H2O2, phenol red/HRP absorbance; 100% = 100 µM peroxide control, 0% = buffer. activation, % at 10 µM. hit rate 0.03% among 200,000;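 active means activation of at least 50% relative to the plate's high and low controls in the primary single-dose screen; inactive means activation below 50%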;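 further: compound incubated with DTT at 0.8 mM final as the reducing agent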
* hit, by the source's call; i = inactive; . = no result given; + = active, no number. The list is not random: actives were taken first. Their share in the collection is about 4.1%.

SMILES	Dynein transport	Cl transport mod	Autophagy mod	ROMK mod	DTT redox prof
S=C(Nc1ccc(Cl)c(Cl)c1)NC1CCN(Cc2ccccc2)CC1	.	-2.1	+	.	2.5
O=C(Cn1c(=O)[nH]c2ccsc2c1=O)NC1CCCCCC1	0.423	-4.69*	i	-0.576	2.8
COc1cccc(C(=O)/C(C#N)=N/Nc2cccc(-c3ccnc(C)n3)c2)c1	1.24	-3.13	.	.	.
O=[N+]([O-])c1ccc(N/N=C/c2c[nH]c3ccccc23)c(S(=O)(=O)Nc2ccc(Cl)cc2)c1	-2.56	0.0132	+	2.6	-0.7
COc1ccc(CCC(C)Nc2ccccc2F)cc1 (stereo unspecified)	0.188	-0.427	i	0.233	0.1
CCOC(=O)C1=C(O)/C(=C/c2cn(CC(=O)NCC3CCCO3)c3ccccc23)SC1=Nc1ccc(C)cc1 (stereo unspecified)	-0.796	-0.141	+	.	0.4
CCOC(=O)C1CCCN(C(=O)Cn2cnc3c2c(=O)n(C)c(=O)n3C)C1 (stereo unspecified)	0.29	-0.64	i	.	-3.0
C=CCN(CC=C)S(=O)(=O)c1ccc(NC(=S)NC(=O)c2ccco2)cc1	-0.0554	8.14*	i	.	0.4
CCSc1nnc(C)c(=O)n1COC(=O)c1ccc(S(=O)(=O)N2CCCC2)cc1	-0.156	0.192	i	.	0.9
CC(C)c1ccc(N(CC(=O)NCc2ccc(F)cc2)C(=O)c2csnn2)cc1	-0.536	.	i	0.854	-0.7
CCCn1c(=O)c2c(C(F)(F)F)cc(-c3ccco3)nc2n(CCC)c1=O	-0.346	-0.0591	i	0.617	0.4
O=C1Nc2ccc(Br)cc2C12NNc1ccccc1O2 (stereo unspecified)	0.354	0.364	+	-1.21	-1.9
Cc1csc(NC(=O)CCNC(=O)c2ccccc2Cl)n1	-0.932	-0.0572	i	-0.411	-1.3
Clc1cccc(NCc2nnc(SCc3ccc(Cl)cc3Cl)o2)c1	-0.173	0.0719	i	.	1.4
O=C(NCC1CCCO1)c1ccc2c(=O)n(-c3ccccc3)c(=S)[nH]c2c1 (stereo unspecified)	0.533	0.154	i	0.303	0.1
Cc1c(NC(=O)c2cc(C3CC3)on2)c(=O)n(-c2ccccc2)n1C	-0.602	1.7	+	.	0.0
COc1ccc(/C=N/Nc2ncccc2[N+](=O)[O-])c(OC)c1	-0.038	0.0294	i	-0.0656	-0.3
Cc1csc(SCC(=O)Nc2sccc2C(N)=O)n1	-0.224	-1.36	i	-0.465	-0.7
CCOc1cccc2cc(-c3csc(NC(=O)CCC(=O)N4CCC(C)CC4)n3)c(=O)oc12	1.27	0.00723	+	0.15	-0.1
CN(C(=S)NC1CCCCC1)C1(c2ccccc2Cl)CCCCC1=O (stereo unspecified)	-0.312	0.341	+	.	0.4
N#C/C(=C\C1=C(N2CCOCC2)C(=C\c2ccc(Cl)cc2)/CC1)C(=O)Nc1ccccc1F	1.46	0.362	+	-1.93	0.6
Cc1cccc(NC(=O)C2=C(O)c3ccccc3N(C)S2(=O)=O)c1	.	-0.729	i	.	2.9
COc1ccc(C(=O)c2cc([N+](=O)[O-])ccc2N2CCN(C)CC2)cc1	1.95	-0.0714	+	1.81	0.1
CCc1ccc(NC(=O)C(=O)NNC(=O)COc2cccc(OC)c2)cc1	-0.436	17.8*	i	2.78*	0.0
CCOP(=O)(OCC)/C(C#N)=C/c1ccc([N+](=O)[O-])cc1	1.58	0.13	.	.	.
SMILES	Dynein transport	Cl transport mod	Autophagy mod	ROMK mod	DTT redox prof
O=C(Nc1ccc(N2CCCCC2)cc1)c1cc([N+](=O)[O-])cc([N+](=O)[O-])c1	0.0797	.	+	0.203	-0.3
CSc1ccc(C2C(C#N)=C(N)Oc3c2ccc(=O)c2c(C)oc(C)c32)cc1 (stereo unspecified)	-2.41	.	i	0.782	-8.4
Cc1c(C(=O)N2CCOCC2)cc(C(C)(C)C)n1-c1ccccc1	-0.559	-1.51	.	.	.
COc1ccc(-c2cc(C(F)F)n3ncc(C(=O)Nc4cc(C)on4)c3n2)cc1	-0.559	-0.12	i	-0.0778	0.7
NC(=S)N/N=C/c1ccc(-c2ccccc2)o1	0.0724	1.69	i	-0.414	-0.2
COc1ccc(-n2c(=O)c(NC(=O)c3ccccc3)c3n(c2=S)CCCCC3)cc1	1.67	0.6	+	-0.102	-0.3
O=C(CCN1C(=O)c2ccccc2C1=O)Nc1ccc(S(=O)(=O)N2CCOCC2)cc1	0.186	-0.378	i	.	-0.5
CCn1c(C)c(P(c2ccccc2)c2ccccc2)[n+]2ccccc12	0.344	0.347	i	-0.213	0.0
Cc1ccc2nc(SCC(=O)Nc3ccccc3N3CCOCC3)c(C#N)cc2c1	-0.977	-0.848	+	.	1.8
Cc1nc(Sc2nnnn2C)c2c3c(sc2n1)CCC3	0.415	-0.706	+	-0.928	0.9
COCCn1c(-c2ccccc2)nc2ccccc21	0.722	0.0825	i	0.582	-0.5
NC(=O)N/N=C/c1ccc(-c2ccc([N+](=O)[O-])cc2)o1	-0.228	-0.499	.	-0.674	.
NC(=S)n1[nH]c(-c2ccc([N+](=O)[O-])cc2)c(N=Nc2cccc(Cl)c2)c1=O	-0.178	5.84*	i	-0.526	-0.6
O=C(CCc1nc(-c2cccs2)no1)NCc1ccc(F)cc1Cl	-0.104	.	+	.	-2.1
COc1cccc(C(=O)NC(=S)Nc2ccc([N+](=O)[O-])cc2C)c1	-0.0346	6.61*	i	.	0.4
O=C(/C=C1\C(=O)Nc2ccccc21)/C=C1\C(=O)Nc2ccccc21	-4.41*	-0.57	.	.	.
CCNC(=S)N/N=C(\C)c1ccc(Cl)s1	-0.0859	19.4*	i	.	0.3
COc1cc(CN2CCC(N3CCC(C(=O)N4CCCC4)CC3)CC2)cc2c1OCO2	-1.07	.	i	-0.333	-1.2
O=C(NC1CCCCC1)Sc1ccc(Cl)cc1	-1.58	.	i	-4.71*	-0.4
O=C(CSc1nnc(Cc2cccs2)n1Cc1ccco1)Nc1ccc(Cl)cc1Cl	-1.04	.	i	-2.86	-1.0
CCCc1[nH]nc2c1C(c1ccc(O)cc1OCC)C(C#N)=C(N)O2 (stereo unspecified)	0.333	-1.05	i	-4.49*	0.0
O=C(Oc1ccc(=O)n(-c2ccccc2)n1)c1ccc(Cl)cc1	-0.0228	0.195	i	.	14.1
Cc1oc2c(c1C(=O)O)C(=O)c1ccccc1C2=O	0.0782	0.0614	i	-0.0172	-1.7
O=C(Cn1ncc(Cl)c(Cl)c1=O)NCC1CCCCC1	-6.2*	-0.199	i	-1.26	-0.1
CCOc1ccc(C2C=C(c3ccccc3)Nc3ncnn32)cc1 (stereo unspecified)	-0.773	.	i	-2.66*	0.0
